Converted amounts (≈) assume the structure as drawn. *1 amine or outer side, *2 acyl side, *3 side chain or, on linkers, in order; H or OH if unused. Where a SMILES comes first, the peptide text is derived from it. Bridges are numbered along the chain shown (N, C = ends). [ ]: non-standard residue; d: D form. The star is where a group is joined. hTyr(3S-OH,4S-OH,3'-OSO3H) = N[C@H](C(=O)O)[C@H](O)[C@@H](O)c1ccc(O)c(OS(=O)(=O)O)c1; Orn(4R-OH,5R-OH) = O=C([C@H](C[C@@H](O)[C@@H](O)N[*:3])N[*:1])[*:2]; Pro(3S-OH,4S-Me) = C[C@H]1CN[C@H](C(=O)O)[C@H]1O; X1 = CCCCCOc1ccc(-c2cc(-c3ccc(C(=O)*)cc3)no2)cc1; Gln(3R-OH) = NC(=O)C[C@@H](O)[C@H](N)C(=O)O; Hyp = O=C(O)[C@@H]1C[C@@H](O)CN1
Columns and labels:
[1] = system: Nakaseomyces glabratus; assay: Antifungal activity against Candida glabrata isolate 5376 by CLSI method; assay type: functional
Method in brief: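 Broth microdilution MIC per CLSI M27-A2. Two endpoints were read against the drug-free control well: partial inhibition (M1, CLSI recommended) and complete inhibition (M2). Tests were run in duplicate on four separate occasions, and the value is the mean.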

[2] = system: Nakaseomyces glabratus; assay: Fungistatic activity against Candida glabrata isolate 513 infected in ICR/Swiss neutropenic mouse after 24 hrs; assay type: functional
Method in brief: (§1)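 Neutropenic female ICR/Swiss mice received cyclophosphamide sc at 150 mg/kg on day −4, 100 mg/kg on day −1 and 100 mg/kg on day +2. Mice were infected iv via the tail vein, and ip micafungin in 0.15 M NaCl started 2 h later. Six dose levels from 0.078 to 80 mg/kg/24 h were given q24h for 4 days, 3 mice per dose. Kidney CFU were counted at 96 h. The static dose was derived from a sigmoid Emax (Hill) fit.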

[3] = AUC (0 to infinity) in Candida infected ICR/Swiss neutropenic mouse at 5 mg/kg, ip; assay type: ADME, organism-based; design: dose 5 mg/kg, route intraperitoneal, time infinity; conditions: plasma
Method in brief: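 Single intraperitoneal micafungin doses (80, 20, 5 mg/kg in 0.2 ml, 0.15 M NaCl) given to infected neutropenic mice. Serum was taken from 3 mice per time point at 1, 2, 4, 6, 8, 12, 24 and 48 h. Drug was measured by microbiologic assay with C. albicans K1 (LLOQ 0.12 μg/ml). Noncompartmental analysis; half-life by nonlinear least squares; AUC by trapezoidal rule.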

[4] = Ratio of AUC in ICR/Swiss neutropenic mouse at static dose of 3.88 mg/kg, ip after 24 hrs to MIC for Candida glabrata isolate 33616; assay type: functional; conditions: route intraperitoneal
[5] = system: Nakaseomyces glabratus; assay: Fungistatic activity against Candida glabrata isolate 34341 infected in ICR/Swiss neutropenic mouse after 24 hrs; assay type: functional; method in brief: as §1
[6] = Ratio of AUC in ICR/Swiss neutropenic mouse at static dose of 3.76 mg/kg, ip after 24 hrs to MIC for Candida glabrata isolate 570; assay type: functional; conditions: route intraperitoneal
[7] = Ratio of fAUC in ICR/Swiss neutropenic mouse at static dose of 3.76 mg/kg, ip after 24 hrs to MIC for Candida glabrata isolate 570; assay type: functional; conditions: route intraperitoneal
[8] = Ratio of fAUC in ICR/Swiss neutropenic mouse at 1-Log kill dose of 3.77 mg/kg, ip after 24 hrs to MIC for Candida glabrata isolate 35315; assay type: functional; conditions: route intraperitoneal
[9] = system: Nakaseomyces glabratus; assay: Antifungal activity against Candida glabrata isolate 5376 infected in ICR/Swiss neutropenic mouse assessed as dose required for 1-log kill after 24 hrs; assay type: functional
Method in brief: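 Neutropenic mice (cyclophosphamide sc 150 mg/kg day −4, 100 mg/kg day −1 and +2) infected iv by tail vein 2 h before therapy. Micafungin given ip every 24 h for 4 days at six fourfold-spaced dose levels, 0.078–80 mg/kg/24 h, 3 mice per group. Kidney CFU read at 96 h. Hill-model fit; dose giving 1 log10 below start-of-therapy burden.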

In the case of `CCCCCOc1ccc(-c2cc(-c3ccc(C(=O)N[C@H]4C[C@@H](O)[C@@H](O)NC(=O)[C@@H]5[C@@H](O)[C@@H](C)CN5C(=O)[C@H]([C@H](O)CC(N)=O)NC(=O)[C@H]([C@H](O)[C@@H](O)c5ccc(O)c(OS(=O)(=O)O)c5)NC(=O)[C@@H]5C[C@@H](O)CN5C(=O)[C@H]([C@@H](C)O)NC4=O)cc3)no2)cc1` [MICAFUNGIN] (X1-[Orn(4R-OH,5R-OH)]T[Hyp][hTyr(3S-OH,4S-OH,3'-OSO3H)][Gln(3R-OH)][Pro(3S-OH,4S-Me)]; lactam 1-C), the MIC [1] is reported as 0.016 µg/mL (≈ 12.6 nM), the MIC50 [1] is reported as 0.008 µg/mL (≈ 6.3 nM) and the Activity [2] is reported as 1.34 mg/kg. For the same compound, the AUC(0-inf) [3] was 138 µg·h/mL, the RatioAUC/MIC [4] was 428 and the Activity [5] was 2.18 mg/kg. The RatioAUC/MIC [6] was 6933, the fAUC/MIC [7] was 17.3 and the fAUC/MIC [8] was 4.33. For the same compound, the Activity [9] was 2 mg/kg.
